Test results as given in ChEMBL document CHEMBL1926569, “Novel (E)-1-(4-methyl-2-(alkylamino)thiazol-5-yl)-3-arylprop-2-en-1-ones as potent antimicrobial agents” (2011).
Converted amounts (≈) assume the structure as drawn.

Key:
[1] = tested on: Talaromyces funiculosus; assay: Ratio of bifonazole to compound for Penicillium funiculosum ATCC 36839; assay type: functional
[2] = tested on: Salmonella typhimurium; assay: Antibacterial activity against Salmonella Typhimurium ATCC 13311 after 24 hrs by microdilution method; assay type: functional, Salmonella enterica subsp. enterica serovar Typhimurium; conditions: Salmonella enterica, ATCC 13311, 24 h
In short: (§1)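 Broth microdilution in 96-well plates. Bacterial suspensions were adjusted in sterile saline to 1.0 × 10⁵ CFU/ml, prepared daily and kept at 4 °C. Compound was added to LB broth with 1.0 × 10⁴ CFU per well and shaken at 160 rpm for 24 h at […] (so in the source). MIC is the lowest concentration with no visible growth under a binocular microscope. OD655 was also read. Duplicate, repeated three times.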

[3] = tested on: Aspergillus flavus; assay: Antifungal activity against Aspergillus flavus ATCC 9643 incubated for 72 hrs followed by serial sub-cultivation for 72 hrs by serial dilution technique; assay type: functional; conditions: ATCC 9643, 72 h
In short: (§2)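 MFC: material from 72 h malt broth microdilution wells was serially sub-cultured into fresh broth plates and incubated a further 72 h at 28 °C. Fungicidal concentration is taken from growth after sub-culture. Duplicate, repeated three times.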

[4] = tested on: Candida albicans; assay: Ratio of bifonazole to compound for Candida albicans isolated from human; assay type: functional
[5] = tested on: Pseudomonas aeruginosa; assay: Ratio of ampicillin MIC to compound MIC for Pseudomonas aeruginosa ATCC 27853; assay type: functional
[6] = tested on: Aspergillus niger; assay: Antifungal activity against Aspergillus niger ATCC 6275 after 72 hrs by serial dilution technique; assay type: functional; conditions: ATCC 6275, 72 h
In short: (§3)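 Modified microdilution in 96-well plates. Fungi were kept on malt agar at 4 °C. Spores were washed off in sterile 0.85% saline with 0.1% Tween 80. Compounds were dissolved at 1 mg/ml in 5% DMSO with 0.1% Tween 80 and added to malt broth with inoculum. Plates were shaken at 160 rpm for 72 h at 28 °C. Duplicate, repeated three times.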

[7] = tested on: Micrococcus flavus; assay: Antibacterial activity against Micrococcus flavus ATCC 10240 incubated for 24 hrs followed by serial sub-cultivation for 24 hrs by microdilution; assay type: functional; conditions: ATCC 10240, 24 h
In short: (§4)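 MBC: after the 24 h LB broth microdilution (1.0 × 10⁴ CFU per well, 160 rpm), wells were serially sub-cultured into fresh broth plates and incubated a further 24 h. MBC is the lowest concentration with no visible growth, taken as 99.5% killing of the original inoculum. Duplicate, repeated three times.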

[8] = tested on: Penicillium ochrochloron; assay: Ratio of bifonazole to compound for Penicillium ochrochloron ATCC 9112; assay type: functional
[9] = tested on: Aspergillus flavus; assay: Antifungal activity against Aspergillus flavus ATCC 9643 after 72 hrs by serial dilution technique; assay type: functional; conditions: ATCC 9643, 72 h; in short: as §3
[10] = tested on: Candida albicans; assay: Ratio of ketoconazole to compound for Candida albicans isolated from human; assay type: functional
[11] = tested on: Bacillus cereus; assay: Antibacterial activity against clinical isolate of Bacillus cereus incubated for 24 hrs followed by serial sub-cultivation for 24 hrs by microdilution; assay type: functional; in short: as §4
[12] = tested on: Pseudomonas aeruginosa; assay: Antibacterial activity against Pseudomonas aeruginosa ATCC 27853 incubated for 24 hrs followed by serial sub-cultivation for 24 hrs by microdilution; assay type: functional; conditions: ATCC 27853, 24 h; in short: as §4
[13] = tested on: Candida albicans; assay: Antifungal activity against Candida albicans isolated from human incubated for 72 hrs followed by serial sub-cultivation for 72 hrs by serial dilution technique; assay type: functional; in short: as §2
[14] = tested on: Candida albicans; assay: Antifungal activity against Candida albicans isolated from human after 72 hrs by serial dilution technique; assay type: functional; in short: as §3
[15] = tested on: Aspergillus ochraceus; assay: Ratio of ketoconazole to compound for Aspergillus ochraceus ATCC 12066; assay type: functional
[16] = tested on: Trichoderma viride; assay: Ratio of bifonazole to compound for Trichoderma viride IAM 5061; assay type: functional
[17] = tested on: Aspergillus ochraceus; assay: Antifungal activity against Aspergillus ochraceus after 72 hrs by serial dilution technique
[18] = tested on: Trichoderma viride; assay: Antifungal activity against Trichoderma viride IAM 5061 after 72 hrs by serial dilution technique; assay type: functional; conditions: IAM 5061, 72 h; in short: as §3
[19] = tested on: Aspergillus ochraceus; assay: Antifungal activity against Aspergillus ochraceus ATCC 12066 after 72 hrs by serial dilution technique; assay type: functional; conditions: ATCC 12066, 72 h; in short: as §3
[20] = tested on: Listeria monocytogenes; assay: Antibacterial activity against Listeria monocytogenes NCTC 7973 after 24 hrs by microdilution method; assay type: functional; conditions: NCTC 7973, 24 h; in short: as §1
[21] = tested on: Micrococcus flavus; assay: Antibacterial activity against Micrococcus flavus ATCC 10240 after 24 hrs by microdilution method; assay type: functional; conditions: ATCC 10240, 24 h; in short: as §1
[22] = tested on: Bacillus cereus; assay: Antibacterial activity against clinical isolate of Bacillus cereus after 24 hrs by microdilution method; assay type: functional; in short: as §1
[23] = tested on: Aspergillus ochraceus; assay: Ratio of bifonazole to compound for Aspergillus ochraceus ATCC 12066; assay type: functional
[24] = tested on: Enterococcus faecalis; assay: Antibacterial activity against Enterococcus faecalis isolated from human after 24 hrs by microdilution method; assay type: functional; in short: as §1
[25] = tested on: Salmonella typhimurium; assay: Antibacterial activity against Salmonella Typhimurium ATCC 13311 incubated for 24 hrs followed by serial sub-cultivation for 24 hrs by microdilution; assay type: functional, Salmonella enterica subsp. enterica serovar Typhimurium; conditions: Salmonella enterica, ATCC 13311, 24 h; in short: as §4
[26] = tested on: Escherichia coli; assay: Antibacterial activity against Escherichia coli ATCC 35210 incubated for 24 hrs followed by serial sub-cultivation for 24 hrs by microdilution; assay type: functional; conditions: ATCC 35210, 24 h; in short: as §4
[27] = tested on: Enterococcus faecalis; assay: Antibacterial activity against Enterococcus faecalis isolated from human incubated for 24 hrs followed by serial sub-cultivation for 24 hrs by microdilution; assay type: functional; in short: as §4
[28] = tested on: Talaromyces funiculosus; assay: Antifungal activity against Penicillium funiculosum ATCC 36839 after 72 hrs by serial dilution technique; assay type: functional; conditions: ATCC 36839, 72 h; in short: as §3
[29] = tested on: Penicillium ochrochloron; assay: Antifungal activity against Penicillium ochrochloron ATCC 9112 incubated for 72 hrs followed by serial sub-cultivation for 72 hrs by serial dilution technique; assay type: functional; conditions: ATCC 9112, 72 h; in short: as §2
[30] = tested on: Staphylococcus aureus; assay: Antibacterial activity against Staphylococcus aureus ATCC 6538 after 24 hrs by microdilution method; assay type: functional; conditions: ATCC 6538, 24 h; in short: as §1
[31] = tested on: Aspergillus ochraceus; assay: Antifungal activity against Aspergillus ochraceus ATCC 12066 incubated for 72 hrs followed by serial sub-cultivation for 72 hrs by serial dilution technique; assay type: functional; conditions: ATCC 12066, 72 h; in short: as §2
[32] = tested on: Staphylococcus aureus; assay: Antibacterial activity against Staphylococcus aureus ATCC 6538 incubated for 24 hrs followed by serial sub-cultivation for 24 hrs by microdilution method; assay type: functional; conditions: ATCC 6538, 24 h; in short: as §4
[33] = tested on: Aspergillus fumigatus; assay: Antifungal activity against Aspergillus fumigatus isolated from human incubated for 72 hrs followed by serial sub-cultivation for 72 hrs by serial dilution technique; assay type: functional; in short: as §2
[34] = tested on: Aspergillus niger; assay: Antifungal activity against Aspergillus niger ATCC 6275 incubated for 72 hrs followed by serial sub-cultivation for 72 hrs by serial dilution technique; assay type: functional; conditions: ATCC 6275, 72 h; in short: as §2
[35] = tested on: Penicillium ochrochloron; assay: Antifungal activity against Penicillium ochrochloron ATCC 9112 after 72 hrs by serial dilution technique; assay type: functional; conditions: ATCC 9112, 72 h; in short: as §3
[36] = tested on: Trichoderma viride; assay: Antifungal activity against Trichoderma viride IAM 5061 incubated for 72 hrs followed by serial sub-cultivation for 72 hrs by serial dilution technique; assay type: functional; conditions: IAM 5061, 72 h; in short: as §2
[37] = tested on: Penicillium ochrochloron; assay: Ratio of ketoconazole to compound for Penicillium ochrochloron ATCC 9112; assay type: functional
[38] = tested on: Pseudomonas aeruginosa; assay: Antibacterial activity against Pseudomonas aeruginosa ATCC 27853 after 24 hrs by microdilution method; assay type: functional; conditions: ATCC 27853, 24 h; in short: as §1
[39] = tested on: Escherichia coli; assay: Antibacterial activity against Escherichia coli ATCC 35210 after 24 hrs by microdilution method; assay type: functional; conditions: ATCC 35210, 24 h; in short: as §1
[40] = tested on: Aspergillus fumigatus; assay: Ratio of ketoconazole to compound for Aspergillus fumigatus isolated from human; assay type: functional
[41] = tested on: Aspergillus niger; assay: Ratio of bifonazole to compound for Aspergillus niger ATCC 6275; assay type: functional
[42] = tested on: Listeria monocytogenes; assay: Antibacterial activity against Listeria monocytogenes NCTC 7973 incubated for 24 hrs followed by serial sub-cultivation for 24 hrs by microdilution; assay type: functional; conditions: NCTC 7973, 24 h; in short: as §4
[43] = tested on: Talaromyces funiculosus; assay: Antifungal activity against Penicillium funiculosum ATCC 36839 incubated for 72 hrs followed by serial sub-cultivation for 72 hrs by serial dilution technique; assay type: functional; conditions: ATCC 36839, 72 h; in short: as §2

CCCNc1nc(C)c(C(=O)/C=C/c2ccccc2)s1
Ratio [1]: 10
MIC [2]: 70 µM (≈ 20 µg/mL)
MFC [3]: 70 µM (≈ 20 µg/mL)
Ratio [4]: 10
Ratio [5]: 10
MIC [6]: 52.4 µM (≈ 15 µg/mL)
MBC [7]: 105 µM (≈ 30.1 µg/mL)
Ratio [8]: 10
MIC [9]: 52.4 µM (≈ 15 µg/mL)
Ratio [10]: 10
MBC [11]: 70 µM (≈ 20 µg/mL)
MBC [12]: 90 µM (≈ 25.8 µg/mL)
MFC [13]: 70 µM (≈ 20 µg/mL)
MIC [14]: 35 µM (≈ 10 µg/mL)
Ratio [15]: 10
Ratio [16]: 10
MIC [17]: 52.4 µM (≈ 15 µg/mL)
MIC [18]: 26.2 µM (≈ 7.5 µg/mL)
MIC [19]: 35 µM (≈ 10 µg/mL)
MIC [20]: 90 µM (≈ 25.8 µg/mL)
MIC [21]: 70 µM (≈ 20 µg/mL)
MIC [22]: 35 µM (≈ 10 µg/mL)
Ratio [23]: 10
MIC [24]: 90 µM (≈ 25.8 µg/mL)
MBC [25]: 90 µM (≈ 25.8 µg/mL)
MBC [26]: 88 µM (≈ 25.2 µg/mL)
MBC [27]: 90 µM (≈ 25.8 µg/mL)
MIC [28]: 52.4 µM (≈ 15 µg/mL)
MFC [29]: 70 µM (≈ 20 µg/mL)
MIC [30]: 90 µM (≈ 25.8 µg/mL)
MFC [31]: 52.4 µM (≈ 15 µg/mL)
MBC [32]: 105 µM (≈ 30.1 µg/mL)
MFC [33]: 70 µM (≈ 20 µg/mL)
MFC [34]: 70 µM (≈ 20 µg/mL)
MIC [35]: 35 µM (≈ 10 µg/mL)
MFC [36]: 35 µM (≈ 10 µg/mL)
Ratio [37]: 10
MIC [38]: 70 µM (≈ 20 µg/mL)
MIC [39]: 70 µM (≈ 20 µg/mL)
Ratio [40]: 10
Ratio [41]: 10
MBC [42]: 105 µM (≈ 30.1 µg/mL)
MFC [43]: 70 µM (≈ 20 µg/mL)
